Data: ChEMBL document CHEMBL1914408, “Synthesis and biological evaluation of hydroxylated 3-phenylcoumarins as antioxidants and antiproliferative agents” (Bioorg Med Chem Lett, 2011)
Active and inactive are the calls of the source. No cut-off for these calls is given here.

Tests used:
[1] = Antioxidant activity assessed as protection against […]-induced pBR322 DNA strand breakage at 20 uM after 1 hr using ethidium bromide staining by agarose gel electrophoresis analysis; type: functional
Procedure, shortened: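 Supercoiled plasmid pBR322 DNA (100 ng/25 µl) incubated with 10 mM AAPH plus 20 µM test compound in 10 mM PBS, pH 7.4, 37 °C, 1 h; strand breakage (supercoiled vs open circular/linear forms) read by agarose gel electrophoresis. Controls: DNA alone (native) and DNA with AAPH.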

HL-60 [2] = test: Antiproliferative activity against human HL60 cells after 48 hrs by MTT assay; type: functional, cell-based; settings: HL-60, 48 h
Procedure, shortened: (§1)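 MTT proliferation assay in HL-60 and A549 cells; IC50 taken as concentration giving 50% inhibition of cell proliferation, reported as mean ± SD of three determinations.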

A549 [3] = test: Antiproliferative activity against human A549 cells after 72 hrs by MTT assay; type: functional, cell-based; settings: A549, 72 h; procedure, shortened: as §1
A549 [4] = test: Induction of apoptosis in human A549 cells assessed as changes in cell morphology after 24 hrs by Hoechst-33258/propodium iodide staining based fluorescence microscopy; type: functional
Procedure, shortened: (§2)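 A549 cells treated with culture medium or 5, 10 and 15 µM compound for 24 h, then nuclear-stained with Hoechst 33258/propidium iodide and viewed by fluorescence microscopy (200×). Living cells scored as smooth blue nuclei; early apoptotic cells as blue with bright specks of condensed chromatin. Representative of three separate experiments.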

A549 [5] = test: Induction of early apoptosis in human A549 cells assessed as reduction of living cells after 24 hrs by Hoechst-33258/propodium iodide staining based fluorescence microscopy; type: functional, cell-based; procedure, shortened: as §2
A549 [6] = test: Induction of apoptosis in human A549 cells assessed as condensed chromatin after 24 hrs by Hoechst-33258/propodium iodide staining based fluorescence microscopy; type: functional, cell-based; procedure, shortened: as §2
A549 [7] = test: Cell cycle arrest in human A549 cells assessed as accumulation at G0/G1 phase at 10 uM after 24 hrs using propidium iodide staining by flow cytometric analysis (reference value: 70.68 %); type: functional
A549 [8] = test: Cell cycle arrest in human A549 cells assessed as accumulation at S phase at 10 uM after 24 hrs using propidium iodide staining by flow cytometric analysis (reference value: 21.16 %); type: functional
A549 [9] = test: Cell cycle arrest in human A549 cells assessed as accumulation at G2/M phase at 10 uM after 24 hrs using propidium iodide staining by flow cytometric analysis (reference value: 8.16 %); type: functional
A549 [10] = test: Cell cycle arrest in human A549 cells assessed as accumulation at G0/G1 phase at 15 uM after 24 hrs using propidium iodide staining by flow cytometric analysis (reference value: 70.68 %); type: functional
A549 [11] = test: Cell cycle arrest in human A549 cells assessed as accumulation at S phase at 15 uM after 24 hrs using propidium iodide staining by flow cytometric analysis (reference value: 21.16 %); type: functional
A549 [12] = test: Cell cycle arrest in human A549 cells assessed as accumulation at G2/M phase at 15 uM after 24 hrs using propidium iodide staining by flow cytometric analysis (reference value: 8.16 %); type: functional
A549 [13] = test: Cell cycle arrest in human A549 cells assessed as accumulation at G0/G1 phase at 20 uM after 24 hrs using propidium iodide staining by flow cytometric analysis (reference value: 70.68 %); type: functional
A549 [14] = test: Cell cycle arrest in human A549 cells assessed as accumulation at S phase at 20 uM after 24 hrs using propidium iodide staining by flow cytometric analysis (reference value: 21.16 %); type: functional
A549 [15] = test: Cell cycle arrest in human A549 cells assessed as accumulation at G2/M phase at 20 uM after 24 hrs using propidium iodide staining by flow cytometric analysis (reference value: 8.16 %); type: functional
A549 [16] = test: Cell cycle arrest in human A549 cells assessed as accumulation at G0/G1 phase at 30 uM after 24 hrs using propidium iodide staining by flow cytometric analysis (reference value: 70.68 %); type: functional
A549 [17] = test: Cell cycle arrest in human A549 cells assessed as accumulation at S phase at 30 uM after 24 hrs using propidium iodide staining by flow cytometric analysis (reference value: 21.16 %); type: functional
A549 [18] = test: Cell cycle arrest in human A549 cells assessed as accumulation at G2/M phase at 30 uM after 24 hrs using propidium iodide staining by flow cytometric analysis (reference value: 8.16 %); type: functional
A549 [19] = test: Cell cycle arrest in human A549 cells assessed as accumulation at G0/G1 phase at 40 uM after 24 hrs using propidium iodide staining by flow cytometric analysis (reference value: 70.68 %); type: functional
A549 [20] = test: Cell cycle arrest in human A549 cells assessed as accumulation at S phase at 40 uM after 24 hrs using propidium iodide staining by flow cytometric analysis (reference value: 21.16 %); type: functional
A549 [21] = test: Cell cycle arrest in human A549 cells assessed as accumulation at G2/M phase at 40 uM after 24 hrs using propidium iodide staining by flow cytometric analysis (reference value: 8.16 %); type: functional
HL-60 [22] = test: Antiproliferative activity against human HL60 cells after 48 hrs by MTT assay relative to resveratrol; type: functional
A549 [23] = test: Antiproliferative activity against human A549 cells after 72 hrs by MTT assay relative to resveratrol; type: functional

Compound | IC50 (HL-60 [2]) | IC50 (A549 [3]) | Activity [1] | other results
COc1cc2cc(-c3ccc(O)cc3)c(=O)oc2c(OC)c1O | 25.1 µM | 45.8 µM | Active | 
O=c1oc2cc(O)ccc2cc1-c1ccc(O)c(O)c1 | 42.1 µM | 85 µM |  | 
O=c1oc2cc(O)c(O)cc2cc1-c1ccc(O)cc1 | 25 µM | 42.5 µM | Active | 
COc1cc2cc(-c3ccc(O)cc3)c(=O)oc2cc1O | 5.2 µM | 7.5 µM | inactive | Activity (A549 [4]): Dose-dependent effect; Activity (A549 [5]): Dose-dependent effect; Activity (A549 [6]): Dose-dependent effect; Activity (A549 [7]): 71.45%; Activity (A549 [8]): 11.95%; Activity (A549 [9]): 16.6%; Activity (A549 [10]): 34.49%; Activity (A549 [11]): 19.86%; Activity (A549 [12]): 40.65%; Activity (A549 [13]): 11.82%; Activity (A549 [14]): 18.1%; Activity (A549 [15]): 70.08%; Activity (A549 [16]): 9.62%; Activity (A549 [17]): 9.43%; Activity (A549 [18]): 80.95%; Activity (A549 [19]): 7.11%; Activity (A549 [20]): 8.86%; Activity (A549 [21]): 84.03%; fold change (FC) (HL-60 [22]): 7; fold change (FC) (A549 [23]): 16
COc1cc(-c2cc3cc(OC)c(O)cc3oc2=O)ccc1O | 24.3 µM | 21.4 µM | Active | 
O=c1oc2cc(O)c(O)cc2cc1-c1ccccc1 | 14 µM | 27 µM | Active | 
O=c1oc2cc(O)c(O)cc2cc1-c1ccc(O)c(O)c1 | 22.1 µM | 48.8 µM | Active | 
O=c1oc2cc(O)ccc2cc1-c1cc(O)cc(O)c1 | 127 µM | > 200 µM |  | 
O=c1oc2ccccc2cc1-c1ccc(O)cc1 | > 200 µM | > 200 µM |  | 
COc1cc2cc(-c3cc(OC)c(OC)c(OC)c3)c(=O)oc2c(OC)c1O | 72.2 µM | > 200 µM | Active | 

Further lines, with some results ahead:

IC50 (HL-60 [2]) | IC50 (A549 [3]) | Compound | Activity [1] | other results
> 200 µM | > 200 µM | O=c1oc2cc(O)ccc2cc1-c1ccc(O)cc1 | Active | 
 | 120 µM | Oc1ccc(/C=C/c2cc(O)cc(O)c2)cc1 [RESVERATROL] |  | 
91.7 µM | > 200 µM | COc1cc(-c2cc3ccc(O)cc3oc2=O)ccc1O | Active | 
> 200 µM | > 200 µM | O=c1oc2cc(O)ccc2cc1-c1ccccc1 |  | 
 | 43.4 µM | COc1cc(-c2cc3cc(O)c(O)cc3oc2=O)ccc1O |  | 
